b-catenin transl – alters nuclear translocation of beta-catenin in HeLa cells. nuclear translocation activity, % at 5 µM. AID 1665. hit rate 0.3% among 190,000. immunofluorescence imaging;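 active means nuclear translocation activity above 50% at 5 µM, with a well cell count of 50 or more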;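 further: per-cell ratio of nuclear to cytoplasmic median beta-catenin stain intensity; plate controls were DMSO negative control for no effect and GSK-3 inhibitor IX positive control for full effect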
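Test system: human HeLa cell line; Doses: 5 µM primary, 0.02–20 µM confirmation; Incubation: 24 h compound exposure, 37°C; Detection: beta-catenin immunofluorescence imaging with DAPI; Read-out: beta-catenin nuclear/cytoplasmic ratio, % activation.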
Ba/F3 V617F tox – lowers viability of Ba/F3 cells expressing EpoR and JAK2V617F | inhibition, % at 5.6 µM | ATP luminescence | hit rate 1.1% among 220,000;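 active means inhibition above the campaign mean plus 3 SD over all tested compounds, cut at about 24% in these data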;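 further: cytokine-independent growth of Ba/F3 cells driven by EpoR plus mutant JAK2; 0% = DMSO-treated cells and 100% = JAK inhibitor I control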
IEC-6 tox – IEC-6 cytotoxicity, counter-screen for KLF5 inhibitors; luminescence viability; inhibition, % at 5 µM; hit rate 0.78% among 290,000; in the data active means inhibition above about 22%;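 further: 0% = plate median of test compound wells and 100% = cytotoxic reference compound wells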
MT stabilize HCS – microtubule stabilizers in HeLa cells. HeLa tubulin immunostaining HCS, 24 h; share of cells brighter than vehicle mean+2SD. % tubulin-high responders, % at 10 µM. hit rate 0.83% among 200,000. AID 2205;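 active means plate Z-score above 3 for both tubulin-high and condensed-nucleus cell shares, with cell loss under 80%, at 10 µM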;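 further: anti alpha tubulin signal scored within the nucleus-defined area of each cell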
APP 5UTR inh – APP translation inhibition | SH-SY5Y APP 5'UTR-luciferase reporter, luminescence | inhibition, % at 2 µM | hit rate 0.82% among 190,000;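 active means inhibition above a set limit, derived from the sample mean plus 3 SD, cut at about 45% in these data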
BaF3 parental – reduces parental Ba/F3 cell viability, JAK2V617F counter-screen; hit rate 1.1% among 220,000; inhibition, % at 5.6 µM; CellTiter-Glo ATP luminescence;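 active means inhibition above a per-campaign cutoff, the mean inhibition of all tested compounds plus 3 SD, cut at about 27% in these data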;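 further: 0% = DMSO wells and 100% = JAK Inhibitor I control wells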
Starred values were filed as active, the others as inactive; · = no result shown. This is a sample that favours compounds with a hit; in the whole collection about 2.2% have one here.

SMILES	b-catenin transl	Ba/F3 V617F tox	IEC-6 tox	MT stabilize HCS	APP 5UTR inh	BaF3 parental
O=C(c1ccc(Cl)cc1)C(Cn1cncn1)C(Sc1ccccc1)c1ccccc1 (stereo not given)	0	-5	-2	3	51*	2
Cc1cc(Nc2ccccc2)n(-c2ccccc2)n1	·	-2	-3	4	12	0
CC1Cc2ccccc2N1c1ncnc(N)c1[N+](=O)[O-] (stereo not given)	2	-4	-1	8	48*	-7
COCc1cc(=O)n2[nH]c(-c3cccs3)cc2n1	-1	-4	1	·	·	-6
O=C(NCc1cccs1)C1CC(c2ccc(Cl)c(Cl)c2)=NO1 (stereo not given)	62*	-4	4	3	12	5
CCCOC(=O)c1cc(=O)[nH]c2ccccc12	7	2	3	2	-11	97*
COc1ccc(Cn2c(-c3ccc(Br)cc3)c[n+]3ccccc23)cc1	0	72*	2	2	-85	64*
Cc1onc(-c2c(F)cccc2Cl)c1C(=O)Nc1sc2c(c1C(N)=O)CCC2	·	-4	2	31*	8	0
FC(F)(F)c1cccc(CN2CCC(c3cc(-c4cccs4)n[nH]3)CC2)c1	0	1	18	29*	-6	10
Cc1ccc(Cl)c(NC(=S)N(CCCN2CCOCC2)Cc2ccco2)c1	0	11	6	4	-9	36*
Cn1c(=O)c2cc(S(=O)(=O)Nc3cc(C(=O)O)cc(C(=O)O)c3)ccc2n(C)c1=O	-1	-1	-8	4	-8	6
COC(=O)C(c1ccccc1)N(Cc1cccc(CN(C(C(=O)OC)c2ccccc2)S(C)(=O)=O)c1)S(C)(=O)=O (stereo not given)	·	·	-11	·	·	·
O=C(c1cc(COc2c(F)cccc2F)on1)N(Cc1ccccc1)CC1CC1	·	·	-5	·	·	·
N#CC(C#N)=C1C=CC=CN1/C(=C\c1ccco1)C(=O)c1ccc(-c2ccccc2)cc1	0	22	2	5	92*	2
COc1ccc(C(=O)c2sc(Nc3ccccc3)nc2C)cc1	·	·	-2	·	·	·
CCOC(=O)c1c(C)[nH]c(C(=O)N/N=C/c2cccc(OC)c2)c1C	0	5	10	20*	2	9
O=C(CC1C(=O)NCCN1Cc1c(F)cccc1Cl)NCCc1ccccn1 (stereo not given)	-2	3	1	2	8	8
CCCCc1c(C)c(C#N)c2nc3ccccc3n2c1Cl	-3	-5	3	9	82*	4
Cc1nn2cc(-c3cccc(Cl)c3)cnc2c1Br	1	1	4	16*	6	2
COc1ccc(C(=O)NCCc2nnc3ccc(SCC(=O)Nc4ccccc4)nn23)cc1	·	·	-4	·	·	·
CC(=O)c1ccc(OCC(O)CN2CCN(CC(O)COc3ccc(C(C)=O)cc3)CC2)cc1 (stereo not given)	-2	-2	0	3	-10	-3
COn1c(=O)c(-c2cccs2)[n+]([O-])c2ccccc21	-1	4	9	4	8	3
COc1ccc(N2CCN(S(=O)(=O)c3ccc4c(c3)NC(=O)CC(=O)N4)CC2)cc1	·	·	-5	·	·	·
Cc1onc(-c2ccccc2)c1C(=O)Nc1sc2c(c1C#N)CCC2	1	-1	-8	20*	-6	5
CCOC(=O)C1=c2s/c(=C\c3ccncc3)c(=O)n2C(N)=C(C(=O)OC)C1c1ccncc1 (stereo not given)	-2	-4	5	5	-9	0
SMILES	b-catenin transl	Ba/F3 V617F tox	IEC-6 tox	MT stabilize HCS	APP 5UTR inh	BaF3 parental
CN1C=C/C(=C\c2cc[n+](C)c3ccccc23)c2ccccc21	-6	19	6	2	32	51*
O=C(Nc1ccccc1)c1ccc(-c2ccc(Br)cc2)o1	·	-3	9	1	-43	-1
N#CCN1C(=O)NC2(CCCc3sccc32)C1=O (stereo not given)	·	·	-7	·	·	·
Cc1ccc(C(=O)N2CCN(S(=O)(=O)N3CCCCCC3)CC2)cc1	·	·	2	·	·	·
Cc1occc1C(=O)N1CCC2(CCCN(Cc3ccc(F)c(F)c3)C2)C1 (stereo not given)	·	·	3	·	·	·
CCc1cc(-c2n[nH]c(C)c2-c2ccccc2Cl)c(O)cc1OC	·	·	-2	·	·	·
Cc1ccc(S(=O)(=O)c2nc(S(=O)(=O)c3ccccc3)sc2N2CCN(C)CC2)cc1	·	·	-1	·	·	·
CC1=C(C)/C(=N\OS(=O)(=O)c2ccc(C)cc2)C=CC1=O	-3	88*	-6	2	90*	68*
Oc1ccc(N=Nc2c(O)ccc3ccccc23)cc1	0	20	12	2	-22	42*
Cc1ccc(OCc2nc(-c3ccccc3)no2)cc1	0	-1	1	·	·	-1
CCOc1ccc(S(=O)(=O)N2CCOCC2)cc1[N+](=O)[O-]	-2	3	-3	2	4	3
Cc1nc(Cl)c(C(=O)NCc2ccccc2)c(C)c1Cl	-1	-2	-5	2	8	4
Cc1ccc(C)c(S(=O)(=O)N2CCCOC2CNC(=O)C(=O)NC2CCCC2)c1 (stereo not given)	·	·	-2	·	·	·
CCc1nnc(NC(=O)CSc2nc3ccccc3o2)s1	-1	-1	2	2	47*	3
CCOC(=O)C1CCCCN1C(=O)CCc1c(C)nc2cc(-c3ccccc3)nn2c1C (stereo not given)	·	-1	-3	4	52*	3
Cc1ccc(O)c(C(=O)c2cnn(C(=O)COc3ccccc3C#N)c2)c1	0	-3	2	·	·	1
C[n+]1c(/C=C/c2ccc3c(c2)OCO3)ccc2ccccc21	4	41*	3	5	-185	33*
CN=c1scc(-c2ccco2)n1/N=C/c1ccc(O)c(O)c1	6	100*	17	5	-9	54*
Oc1ccccc1OCC(O)c1ccccc1 (stereo not given)	·	·	8	·	·	·
COC(=O)C1=C(C(=O)OC)[C@@H]2N(C)c3ccc(OC)cc3[C@@]23C[C@@H](C(=O)OC)N(C(=O)c2cccs2)C3=N1	·	·	6	·	·	·
CCOC(=O)c1c(C)[nH]c(C(=O)N/N=C\c2ccccc2Cl)c1C	49	5	13	23*	-2	11
O=C(Nc1ccc(-c2csc(-c3ccccc3)n2)cc1)c1ccccc1Cl	0	-3	2	17*	0	6
CC1=CC(C)(C)N(S(=O)(=O)c2ccc(C)cc2)c2ccc(C)cc21	·	51*	10	10	50*	37*
CC(N)=Nc1ccc([N+](=O)[O-])cc1	0	-1	3	2	-2	4
O=C(OCc1ccccc1)/C(=C/c1cccc([N+](=O)[O-])c1)NC(=O)c1ccco1	·	·	0	·	·	·
COC(=O)c1cccc(NS(=O)(=O)c2ccc(OC)c(OC)c2)c1C	-15	7	5	1	23	16
S=C(NCc1ccc(Cl)cc1)NC1CCN(Cc2ccccc2)CC1	-3	4	0	2	23	6

Assay outcomes: PubChem, several laboratories
